≈ marks a conversion by molar mass, not a printed value. Calls of active or inactive are those of the source. The rule behind the calls is not given here.
Legend:
[1] = target: Serine/threonine-protein kinase pim-1 (Homo sapiens) (UniProt P11309); assay: Inhibition of partial length human PIM1 expressed in bacterial system at 1 uM
Outline: (§1)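 Single-concentration screen across a panel of 97 kinases, with the test compound at 1 uM.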

[2] = target: Fibroblast growth factor receptor 2 (Homo sapiens) (UniProt P21802); assay: Inhibition of partial length human FGFR2 expressed in bacterial system at 1 uM
Outline: (§2)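 Single-point screen within a 97-kinase profiling panel, with the test compound at 1 µM.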

[3] = target: Receptor tyrosine-protein kinase erbB-2 (Homo sapiens) (UniProt P04626); assay: Inhibition of partial length human ERBB2 expressed in mammalian system at 1 uM
Outline: (§3)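 Single-concentration screen at 1 µM test concentration, run as part of a commercial binding/activity profiling panel covering 97 kinases.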

[4] = target: Phosphatidylinositol 4-phosphate 3-kinase C2 domain-containing subunit beta (Homo sapiens) (UniProt O00750); assay: Inhibition of partial length human PIK3C2beta expressed in mammalian system at 1 uM; outline: as §1
Chain of Phosphatidylinositol 4-phosphate 3-kinase C2 domain-containing subunit beta (Homo sapiens) (O00750 whole entry, the tested form may be a part): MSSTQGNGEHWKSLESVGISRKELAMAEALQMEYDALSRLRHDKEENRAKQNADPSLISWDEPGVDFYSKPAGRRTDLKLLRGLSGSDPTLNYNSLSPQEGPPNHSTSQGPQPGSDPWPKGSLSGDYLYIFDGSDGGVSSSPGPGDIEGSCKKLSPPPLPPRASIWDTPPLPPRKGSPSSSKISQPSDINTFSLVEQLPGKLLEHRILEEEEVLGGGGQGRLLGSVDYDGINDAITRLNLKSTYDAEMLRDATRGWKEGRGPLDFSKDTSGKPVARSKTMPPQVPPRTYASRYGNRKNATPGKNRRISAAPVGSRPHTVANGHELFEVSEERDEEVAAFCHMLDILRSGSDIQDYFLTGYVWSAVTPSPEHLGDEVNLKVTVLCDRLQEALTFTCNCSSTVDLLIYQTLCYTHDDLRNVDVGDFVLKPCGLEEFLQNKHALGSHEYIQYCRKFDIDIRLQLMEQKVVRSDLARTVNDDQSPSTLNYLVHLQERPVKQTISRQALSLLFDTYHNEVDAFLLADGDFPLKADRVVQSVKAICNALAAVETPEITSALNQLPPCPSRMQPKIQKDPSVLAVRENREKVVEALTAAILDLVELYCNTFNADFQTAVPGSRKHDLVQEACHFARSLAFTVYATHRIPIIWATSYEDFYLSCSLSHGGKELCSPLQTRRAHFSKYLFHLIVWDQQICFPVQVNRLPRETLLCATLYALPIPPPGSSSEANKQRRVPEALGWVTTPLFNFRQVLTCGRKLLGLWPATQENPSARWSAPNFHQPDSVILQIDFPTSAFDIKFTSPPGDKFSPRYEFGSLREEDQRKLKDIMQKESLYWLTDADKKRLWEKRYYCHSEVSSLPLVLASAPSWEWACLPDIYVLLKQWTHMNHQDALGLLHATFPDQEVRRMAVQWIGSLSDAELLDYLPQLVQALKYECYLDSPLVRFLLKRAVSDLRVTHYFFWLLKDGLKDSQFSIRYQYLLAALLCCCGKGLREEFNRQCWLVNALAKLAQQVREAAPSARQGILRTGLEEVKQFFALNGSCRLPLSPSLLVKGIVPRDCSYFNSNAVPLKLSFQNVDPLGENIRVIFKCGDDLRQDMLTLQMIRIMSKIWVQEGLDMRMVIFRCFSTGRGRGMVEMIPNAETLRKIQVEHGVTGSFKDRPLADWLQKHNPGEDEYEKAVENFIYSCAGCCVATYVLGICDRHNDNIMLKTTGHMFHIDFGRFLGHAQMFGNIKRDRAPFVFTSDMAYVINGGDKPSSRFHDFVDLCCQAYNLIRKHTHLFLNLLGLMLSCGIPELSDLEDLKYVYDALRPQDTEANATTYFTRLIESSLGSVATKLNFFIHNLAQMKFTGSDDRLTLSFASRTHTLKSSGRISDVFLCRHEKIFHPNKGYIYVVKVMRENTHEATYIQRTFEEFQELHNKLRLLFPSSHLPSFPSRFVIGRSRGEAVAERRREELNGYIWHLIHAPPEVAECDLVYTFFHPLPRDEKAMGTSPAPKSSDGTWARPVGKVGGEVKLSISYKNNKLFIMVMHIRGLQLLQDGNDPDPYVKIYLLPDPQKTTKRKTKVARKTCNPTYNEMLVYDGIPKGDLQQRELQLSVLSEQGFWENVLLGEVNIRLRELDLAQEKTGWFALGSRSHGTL

[5] = target: cAMP-dependent protein kinase catalytic subunit alpha (Homo sapiens) (UniProt P17612); assay: Inhibition of partial length human PKACalpha expressed in bacterial system at 1 uM; outline: as §1
SW480 [6] = assay: Antiproliferative activity against human SW480 cells assessed as change in phenotypic response up to 50 uM; assay type: functional, cell-based
[7] = target: Protein kinase C epsilon type (Homo sapiens) (UniProt Q02156); assay: Inhibition of partial length human PRKCE expressed in mammalian system at 1 uM; outline: as §1
[8] = tested on: Epidermal growth factor receptor (Homo sapiens), P04626+P00533+Q15303+P21860 [L858R]; assay: Inhibition of partial length human EGFR L858R mutant expressed in bacterial system at 1 uM; outline: as §3
[9] = target: Serine/threonine-protein kinase STK11 (Homo sapiens) (UniProt Q15831); assay: Inhibition of partial length human LKB1 expressed in bacterial system at 1 uM; outline: as §2
[10] = target: Mitogen-activated protein kinase kinase kinase 9 (Homo sapiens) (UniProt P80192); assay: Inhibition of partial length human MLK1 expressed in bacterial system at 1 uM; outline: as §1
[11] = target: Aurora kinase B (Homo sapiens) (UniProt Q96GD4); assay: Inhibition of partial length human Aurora B expressed in mammalian system at 1 uM; outline: as §2
HCT-116 = assay: Antiproliferative activity against human HCT116 cells assessed as change in phenotypic response measured after prolonged treatment; assay type: functional, cell-based
[12] = target: Cyclin-dependent kinase 16 (Homo sapiens) (UniProt Q00536); assay: Inhibition of partial length human PCTK1 expressed in mammalian system at 1 uM; outline: as §1
[13] = Plasma protein binding in human; assay type: ADME, cell-free; conditions: read-out: PPB (converted)
[14] = target: Receptor tyrosine-protein kinase erbB-4 (Homo sapiens) (UniProt Q15303); assay: Inhibition of partial length human ERBB4 expressed in bacterial system at 1 uM; outline: as §2
[15] = Efflux ratio of permeability in MDCK cells; assay type: ADME, cell-based, Canis lupus familiaris; conditions: dog
Outline: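 Permeability measured across a confluent MDCK cell monolayer, with the efflux ratio reported alongside the permeability value.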

[16] = target: Dual specificity mitogen-activated protein kinase kinase 1 (Homo sapiens) (UniProt Q02750); assay: Inhibition of partial length human MEK1 expressed in mammalian system at 1 uM; outline: as §2
Chain of Dual specificity mitogen-activated protein kinase kinase 1 (Homo sapiens) (Q02750 whole entry): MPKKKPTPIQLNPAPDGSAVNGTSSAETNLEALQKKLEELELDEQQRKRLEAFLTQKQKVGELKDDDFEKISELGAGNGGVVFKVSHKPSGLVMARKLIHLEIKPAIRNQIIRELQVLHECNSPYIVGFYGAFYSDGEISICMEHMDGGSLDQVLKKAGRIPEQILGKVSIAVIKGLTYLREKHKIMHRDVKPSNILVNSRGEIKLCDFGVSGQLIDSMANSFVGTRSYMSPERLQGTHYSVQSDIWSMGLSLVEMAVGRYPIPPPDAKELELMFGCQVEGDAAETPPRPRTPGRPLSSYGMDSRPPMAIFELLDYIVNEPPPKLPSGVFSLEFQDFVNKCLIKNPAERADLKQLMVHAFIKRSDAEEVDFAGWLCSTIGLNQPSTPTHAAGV

BJ = assay: Cytotoxicity against human BJ cells assessed as change in phenotypic response measured after prolonged treatment; assay type: cell-based
Liver microsome = assay: Intrinsic clearance in human liver microsomes; assay type: ADME
[17] = target: Serine/threonine-protein kinase RIO2 (Homo sapiens) (UniProt Q9BVS4); assay: Inhibition of partial length human RIOK2 expressed in mammalian system at 1 uM; outline: as §1
[18] = target: MAP/microtubule affinity-regulating kinase 3 (Homo sapiens) (UniProt P27448); assay: Inhibition of partial length human MARK3 expressed in bacterial system at 1 uM; outline: as §2
[19] = target: Serine/threonine-protein kinase DCLK1 (Homo sapiens) (UniProt O15075); assay: Inhibition of partial length human DCAMKL1 expressed in mammalian system at 1 uM; outline: as §2
[20] = target: Cyclin-dependent kinase 7 (Homo sapiens) (UniProt P50613); assay: Inhibition of partial length human CDK7 expressed in mammalian system at 1 uM; outline: as §2
[21] = target: Phosphatidylinositol 4,5-bisphosphate 3-kinase catalytic subunit alpha isoform (Homo sapiens) (UniProt P42336); assay: Inhibition of partial length human PIK3Calpha expressed in mammalian system at 1 uM; outline: as §1
[22] = Half life in human liver microsomes; assay type: ADME
Outline: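 Incubated with human or mouse liver microsomes; the read-out was intrinsic clearance alongside half-life, given in hours.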

[23] = target: Serine/threonine-protein kinase PLK1 (Homo sapiens) (UniProt P53350); assay: Inhibition of partial length human PLK1 expressed in mammalian system at 1 uM; outline: as §1
Chain of Serine/threonine-protein kinase PLK1 (Homo sapiens) (P53350 whole entry): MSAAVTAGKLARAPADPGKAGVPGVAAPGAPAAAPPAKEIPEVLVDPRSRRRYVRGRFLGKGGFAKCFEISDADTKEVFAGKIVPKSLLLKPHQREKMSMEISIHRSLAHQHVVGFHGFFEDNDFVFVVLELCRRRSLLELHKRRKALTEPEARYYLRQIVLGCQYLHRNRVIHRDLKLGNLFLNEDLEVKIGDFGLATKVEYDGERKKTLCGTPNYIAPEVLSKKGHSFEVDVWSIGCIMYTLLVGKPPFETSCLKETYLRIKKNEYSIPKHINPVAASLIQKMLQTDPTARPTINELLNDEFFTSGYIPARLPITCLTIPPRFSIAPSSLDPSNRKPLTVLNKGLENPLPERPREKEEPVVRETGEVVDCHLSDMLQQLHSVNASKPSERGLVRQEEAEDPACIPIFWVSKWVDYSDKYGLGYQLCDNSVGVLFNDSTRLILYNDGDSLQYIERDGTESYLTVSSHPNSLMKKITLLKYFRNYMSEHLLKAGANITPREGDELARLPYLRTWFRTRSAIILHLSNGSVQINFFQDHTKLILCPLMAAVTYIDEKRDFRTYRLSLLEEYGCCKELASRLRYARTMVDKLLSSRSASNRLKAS

SW480 [24] = assay: Antiproliferative activity against human SW480 cells assessed as change in phenotypic response measured after prolonged treatment; assay type: functional, cell-based
[25] = target: Dual specificity mitogen-activated protein kinase kinase 2 (Homo sapiens) (UniProt P36507); assay: Inhibition of partial length human MEK2 expressed in mammalian system at 1 uM; outline: as §1
[26] = target: Non-receptor tyrosine-protein kinase TYK2 (Homo sapiens) (UniProt P29597); assay: Inhibition of partial length human TYK2 JH1catalytic domain expressed in mammalian system at 1 uM; outline: as §1
[27] = Solubility of the compound in PBS at pH 7; assay type: physicochemical
Outline: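 Aqueous solubility was determined in sodium phosphate buffer at pH 7.0.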

[28] = target: Tyrosine-protein kinase ABL1 (Homo sapiens) (UniProt P00519); assay: Inhibition of partial length human ABL1 phosphorylation expressed in mammalian system at 1 uM; outline: as §2
Chain of Tyrosine-protein kinase ABL1 (Homo sapiens) (P00519 whole entry): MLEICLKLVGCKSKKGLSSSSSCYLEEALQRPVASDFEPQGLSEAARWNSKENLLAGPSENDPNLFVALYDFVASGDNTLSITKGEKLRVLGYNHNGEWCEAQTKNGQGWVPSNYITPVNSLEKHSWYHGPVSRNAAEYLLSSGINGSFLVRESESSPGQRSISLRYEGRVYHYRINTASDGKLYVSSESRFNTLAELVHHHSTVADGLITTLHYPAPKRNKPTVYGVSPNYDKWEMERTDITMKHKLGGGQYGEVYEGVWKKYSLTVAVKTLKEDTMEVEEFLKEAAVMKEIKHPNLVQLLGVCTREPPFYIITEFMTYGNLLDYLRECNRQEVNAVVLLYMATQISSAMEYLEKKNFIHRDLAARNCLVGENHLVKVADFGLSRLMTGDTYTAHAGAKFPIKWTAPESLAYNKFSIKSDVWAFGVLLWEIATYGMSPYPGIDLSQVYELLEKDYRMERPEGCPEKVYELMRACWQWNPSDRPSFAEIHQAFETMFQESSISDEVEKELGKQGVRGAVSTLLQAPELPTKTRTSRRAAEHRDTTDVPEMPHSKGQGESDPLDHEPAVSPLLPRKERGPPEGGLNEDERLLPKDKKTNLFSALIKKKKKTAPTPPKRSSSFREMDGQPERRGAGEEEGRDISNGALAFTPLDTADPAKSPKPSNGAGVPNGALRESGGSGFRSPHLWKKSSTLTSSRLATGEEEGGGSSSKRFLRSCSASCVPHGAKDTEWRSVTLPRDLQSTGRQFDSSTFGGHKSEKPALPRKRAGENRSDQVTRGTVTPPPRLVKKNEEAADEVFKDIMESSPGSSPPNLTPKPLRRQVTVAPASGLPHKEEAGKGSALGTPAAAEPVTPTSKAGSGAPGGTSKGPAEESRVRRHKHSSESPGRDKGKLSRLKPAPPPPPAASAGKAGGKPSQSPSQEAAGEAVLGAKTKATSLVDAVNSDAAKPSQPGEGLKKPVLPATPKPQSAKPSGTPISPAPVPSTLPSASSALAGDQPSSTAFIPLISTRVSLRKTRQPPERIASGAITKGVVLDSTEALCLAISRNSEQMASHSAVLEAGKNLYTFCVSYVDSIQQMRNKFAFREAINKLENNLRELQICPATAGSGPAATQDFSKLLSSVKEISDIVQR

[29] = target: Proto-oncogene tyrosine-protein kinase Src (Homo sapiens) (UniProt P12931); assay: Inhibition of partial length human SRC expressed in bacterial system at 1 uM; outline: as §1
[30] = target: SRSF protein kinase 3 (Homo sapiens) (UniProt Q9UPE1); assay: Inhibition of partial length human SRPK3 expressed in bacterial system at 1 uM; outline: as §1
[31] = target: Tyrosine-protein kinase ABL1 (Homo sapiens) (UniProt P00519); assay: Inhibition of partial length human ABL1 expressed in mammalian system at 1 uM; outline: as §2
[32] = target: Mitogen-activated protein kinase 8 (Homo sapiens) (UniProt P45983); assay: Inhibition of partial length human JNK1 expressed in mammalian system at 1 uM; outline: as §2
Chain of Mitogen-activated protein kinase 8 (Homo sapiens) (P45983 whole entry): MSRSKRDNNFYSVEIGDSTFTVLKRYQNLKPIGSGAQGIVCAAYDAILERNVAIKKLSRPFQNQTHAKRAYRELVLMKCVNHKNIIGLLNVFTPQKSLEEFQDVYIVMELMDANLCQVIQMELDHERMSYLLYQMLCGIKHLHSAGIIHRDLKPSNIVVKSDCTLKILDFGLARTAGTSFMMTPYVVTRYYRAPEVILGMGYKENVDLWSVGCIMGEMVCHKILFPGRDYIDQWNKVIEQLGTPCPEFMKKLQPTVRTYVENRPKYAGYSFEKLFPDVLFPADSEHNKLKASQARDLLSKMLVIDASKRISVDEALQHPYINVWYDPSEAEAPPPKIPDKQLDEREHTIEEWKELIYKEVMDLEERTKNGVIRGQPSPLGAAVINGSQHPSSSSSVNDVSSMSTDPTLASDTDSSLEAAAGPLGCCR

[33] = target: MAP kinase-interacting serine/threonine-protein kinase 1 (Homo sapiens) (UniProt Q9BUB5); assay: Inhibition of partial length human MKNK1 expressed in mammalian system at 1 uM; outline: as §1
[34] = target: Serine/threonine-protein kinase pim-3 (Homo sapiens) (UniProt Q86V86); assay: Inhibition of partial length human PIM3 expressed in bacterial system at 1 uM; outline: as §1
Homo sapiens = species: Homo sapiens; assay: Inhibition of partial length human CDK11 expressed in bacterial system at 1 uM
Outline: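 Single-concentration screen within a 97-kinase profiling panel (KinomeEdge), with the compound tested at one fixed concentration across all panel kinases.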

[35] = target: Cyclin-dependent kinase 9 (Homo sapiens) (UniProt P50750); assay: Inhibition of partial length human CDK9 expressed in bacterial system at 1 uM; outline: as §2
[36] = target: Mitogen-activated protein kinase 14 (Homo sapiens) (UniProt Q16539); assay: Inhibition of partial length human p38alpha expressed in bacterial system at 1 uM; outline: as §1

Chain of Serine/threonine-protein kinase pim-1 (Homo sapiens) (P11309 whole entry, looked up): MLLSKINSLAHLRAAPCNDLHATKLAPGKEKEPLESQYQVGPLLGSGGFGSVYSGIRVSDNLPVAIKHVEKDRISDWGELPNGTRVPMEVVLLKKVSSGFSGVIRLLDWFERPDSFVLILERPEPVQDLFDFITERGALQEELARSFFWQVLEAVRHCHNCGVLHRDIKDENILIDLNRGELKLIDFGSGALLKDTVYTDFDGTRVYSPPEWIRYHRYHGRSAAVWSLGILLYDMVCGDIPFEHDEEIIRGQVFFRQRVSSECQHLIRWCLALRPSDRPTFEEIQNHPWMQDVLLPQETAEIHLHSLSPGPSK

Cc1cnc(N)nc1OCC(C)(C)CO
inhibition [1]: inactive
inhibition [2]: inactive
inhibition [3]: inactive
inhibition [4]: inactive
inhibition [5]: inactive
Activity (SW480 [6]): inactive
inhibition [7]: inactive
inhibition [8]: inactive
inhibition [9]: inactive
inhibition [10]: inactive
inhibition [11]: inactive
Activity (HCT-116): inactive
inhibition [12]: inactive
fraction unbound [13]: 0.46
inhibition [14]: inactive
efflux ratio [15]: 0.8
inhibition [16]: inactive
Activity (BJ): Non-toxic
CLH (Liver microsome): 7.5 µL/min/mg
inhibition [17]: inactive
inhibition [18]: inactive
inhibition [19]: inactive
inhibition [20]: inactive
inhibition [21]: inactive
half-life [22]: 330 min
inhibition [23]: inactive
Activity (SW480 [24]): inactive
inhibition [25]: inactive
inhibition [26]: inactive
solubility [27]: 75.6 µM (≈ 16 µg/mL)
inhibition [28]: inactive
inhibition [29]: inactive
inhibition [30]: inactive
inhibition [31]: inactive
inhibition [32]: inactive
inhibition [33]: inactive
inhibition [34]: inactive
inhibition (Homo sapiens): inactive
inhibition [35]: inactive
inhibition [36]: inactive
